Among the data in ChEMBL document CHEMBL2401702, “A class of sulfonamides with strong inhibitory action against the α-carbonic anhydrase from Trypanosoma cruzi” (J Med Chem, 2013) are Ki and Activity values, retold here.

The source made the active and inactive calls. The calls are words filed in the database; no cut-off is given here.

Broadly, the Ki is a dissociation constant, usually derived from enzyme kinetics or from competition with a known ligand. Lower therefore signals a stronger hold on the target.

The target in the first experiment is Carbonic anhydrase 2 (Homo sapiens, UniProt P00918). Description: Inhibition of human carbonic anhydrase 2 preincubated for 15 mins to 6 hrs by CO2 hydration stopped-flow assay.
In turn, `COc1ccc(CC(=O)NCCc2ccc(S(N)(=O)=O)cc2)cc1` displayed a Ki of 0.81 nM.
Same read-out and setting: the same measure for `NS(=O)(=O)c1ccc(CCNC(=O)Cc2ccc(Cl)cc2)cc1`: 6.4 nM.

Another experiment concerns Trypanosoma cruzi. The experiment can be described thus: Antitrypanosomal activity against Trypanosoma cruzi epimastigotes at 64 to 256 uM by ELISA. The format is functional, organism-based. The gist of the method:
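Resazurin viability assay on log-phase T. cruzi epimastigotes (strains DM28 and Y). Cultures seeded 24 h at 28 °C, plated and incubated a further 48 h at 28 °C. Resazurin added, incubation 1–6 h, then dual-wavelength absorbance at 490 and 595 nm with background subtracted. Compounds tested at 256, 128 and 64 μM. Benznidazole as reference. Three experiments, each in triplicate.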
For orientation: ELISA stands for enzyme-linked immunosorbent assay.
Consider `NS(=O)(=O)c1ccc(NC(=O)Cc2ccc(Cl)cc2)c(F)c1`, for which the outcome was inactive.
Same read-out and setting: the entry for `NS(=O)(=O)c1ccc(NC(=O)Cc2ccccc2Br)c(F)c1` is “inactive”; for `NS(=O)(=O)c1ccc(CCNC(=O)Cc2ccccc2Br)cc1` it is “inactive”; for `COc1ccc(CC(=O)Nc2nnc(S(N)(=O)=O)s2)cc1` it is “inactive”.
Still for that read-out and setting: the same measure for `NS(=O)(=O)c1nnc(NC(=O)Cc2ccc(Cl)cc2)s1`: “inactive”.

Target in the next experiment: not listed separately
Description: Inhibition of Trypanosoma cruzi carbonic anhydrase preincubated for 15 mins to 6 hrs by CO2 hydration stopped-flow assay. The gist of the method: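 Recombinant TcCA prepared in-house. Stopped-flow CO2 hydration assay with 0.2 mM phenol red read at 557 nm, in 20 mM HEPES pH 7.5 with 20 mM Na2SO4, at 20 °C. CO2 1.7–17 mM. Initial rates taken over 10–100 s and uncatalyzed rates subtracted. Inhibitor diluted down to 0.01 nM and preincubated with enzyme 15 min at room temperature or 6 h at 4 °C. KI by nonlinear least squares, mean of ≥3 determinations.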
`NS(=O)(=O)c1ccc(NC(=O)Cc2ccc(Cl)cc2)c(F)c1` came in with a Ki of 1.2 nM.
Regarding `NS(=O)(=O)c1ccc(NC(=O)Cc2ccc(Cl)cc2)c(Cl)c1`, the Ki came to 7.7 nM.
Still for that read-out and setting: the figure for `NS(=O)(=O)c1ccc(CNC(=O)Cc2ccc(F)cc2)cc1` is 3.7 nM.
For `NS(=O)(=O)c1ccc(NC(=O)Cc2ccccc2Br)c(F)c1`, the Ki came out at 1.6 nM.
As to `NS(=O)(=O)c1ccc(NC(=O)Cc2ccccc2Br)cc1`, the Ki was determined as 8.9 nM.
Still for that read-out and setting: the same measure for `NS(=O)(=O)c1ccc(NC(=O)Cc2ccc(F)cc2)c(Br)c1`: 9 nM; for `NS(=O)(=O)c1ccc(NC(=O)Cc2ccccc2Br)c(Br)c1`: 10.9 nM; for `NS(=O)(=O)c1ccc(CCNC(=O)Cc2ccc(F)cc2)cc1`: 9.1 nM.
`COc1ccc(CC(=O)Nc2ccc(S(N)(=O)=O)cc2F)cc1` returned a Ki of 4.1 nM.
Regarding `NS(=O)(=O)c1nnc(NC(=O)Cc2ccccc2Br)s1`, the Ki came to 0.83 nM.
In the case of `CC(=O)Nc1nnc(S(N)(=O)=O)s1` [ACETAZOLAMIDE], affinity was put at a Ki of […].
Turning to `COc1ccc(CC(=O)Nc2ccc(S(N)(=O)=O)cc2Br)cc1`, the Ki turned out to be 7.2 nM.
`NS(=O)(=O)c1nnc(NC(=O)Cc2ccc(F)cc2)s1` yielded a Ki of 7.6 nM.
Still for that read-out and setting: the figure for `NS(=O)(=O)c1ccc(NC(=O)Cc2ccccc2Br)c(Cl)c1` is 7.8 nM; for `NS(=O)(=O)c1ccc(NC(=O)Cc2ccc(F)cc2)c(Cl)c1` it is 7 nM.
In turn, `NS(=O)(=O)c1ccc(NC(=O)Cc2ccc(F)cc2)c(F)c1` returned a Ki of 8.3 nM.
Still for that read-out and setting: the figure for `NS(=O)(=O)c1ccc(NC(=O)Cc2ccc(Cl)cc2)c(Br)c1` is 7.1 nM; for `NS(=O)(=O)c1ccc(NC(=O)Cc2ccc(F)cc2)cc1` it is 8.5 nM.
In turn, `NS(=O)(=O)c1ccc(CNC(=O)Cc2ccccc2Br)cc1` displayed a Ki of 9 nM.
Still for that read-out and setting: the same measure for `COc1ccc(CC(=O)NCCc2ccc(S(N)(=O)=O)cc2)cc1`: 7.5 nM; for `NS(=O)(=O)c1ccc(CNC(=O)Cc2ccc(Cl)cc2)cc1`: 12.5 nM.
`COc1ccc(CC(=O)Nc2ccc(S(N)(=O)=O)cc2)cc1` came in with a Ki of 8 nM.
`NS(=O)(=O)c1ccc(CCNC(=O)Cc2ccccc2Br)cc1` registered a Ki of 3.3 nM.
On the same count and under the same terms, the same measure for `COc1ccc(CC(=O)Nc2nnc(S(N)(=O)=O)s2)cc1`: 0.51 nM; for `NS(=O)(=O)c1ccc(NC(=O)Cc2ccc(Cl)cc2)cc1`: 2.7 nM.
Compound `NS(=O)(=O)c1nnc(NC(=O)Cc2ccc(Cl)cc2)s1` showed an inhibition constant Ki of 0.95 nM.
Same read-out and setting: the same measure for `COc1ccc(CC(=O)NCc2ccc(S(N)(=O)=O)cc2)cc1`: 7.4 nM.
The same measure, in the same setting: the same measure for `NS(=O)(=O)c1ccc(CCNC(=O)Cc2ccc(Cl)cc2)cc1`: 11.8 nM; for `COc1ccc(CC(=O)Nc2ccc(S(N)(=O)=O)cc2Cl)cc1`: 7.9 nM.

For a further experiment, the target named is Carbonic anhydrase 1 (Homo sapiens, UniProt P00915). Description: Inhibition of human carbonic anhydrase 1 preincubated for 15 mins to 6 hrs by CO2 hydration stopped-flow assay.
Chain of Carbonic anhydrase 1 (P00915 whole entry): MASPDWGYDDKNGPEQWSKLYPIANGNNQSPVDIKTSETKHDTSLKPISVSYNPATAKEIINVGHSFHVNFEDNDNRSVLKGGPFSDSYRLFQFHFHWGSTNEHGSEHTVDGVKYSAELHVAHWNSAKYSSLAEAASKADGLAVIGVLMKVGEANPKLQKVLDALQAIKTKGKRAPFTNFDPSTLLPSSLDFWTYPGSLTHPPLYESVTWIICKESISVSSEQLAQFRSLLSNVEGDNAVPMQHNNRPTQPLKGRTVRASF
In turn, `COc1ccc(CC(=O)NCCc2ccc(S(N)(=O)=O)cc2)cc1` displayed a Ki of 3.7 nM.
Same read-out and setting: the figure for `NS(=O)(=O)c1ccc(CCNC(=O)Cc2ccc(Cl)cc2)cc1` is 9.7 nM.
